Results on 2 compounds are retold here after ChEMBL document CHEMBL6134765, “Rapid identification of novel indolylarylsulfone derivatives as potent HIV-1 NNRTIs via miniaturized CuAAC click-chemistry-based combinatorial libraries” (RSC Med Chem, 2025).

Data set [1] deals with Human immunodeficiency virus 1. In words: Antiviral activity against HIV-1 harboring RES056 mutant infected in human MT4 cells assessed as inhibition of virus induced cytotoxicity incubated for 5 days by spectrophometry based MTT assay. It counts as functional, organism-based. The conditions noted are these: Human immunodeficiency virus 1, MT4, 120 h. The method in brief:
(§1)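 MT-4 cells (from Dr. N. Yamamoto, Yamaguchi University) infected with single-mutant (L100I, K103N, Y181C, Y188L, E138K) or double-mutant (F227L/V106A; RES056 = K103N/Y181C) HIV-1 strains. Protection against virus-induced cytotoxicity was read by the MTT method. EC50 is the concentration giving 50% protection of the cell cultures.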
Background: Formazan colour is commonly taken as a measure of viable cells.

Data set [2] in a line: Cytotoxicity against human MT4 cells assessed as reduction in cell viability incubated for 5 days by MTT assay. It counts as toxicity, cell-based. The following applies: time 5 day. The method in brief: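 Mock-infected MT-4 cultures were read by MTT for cell viability. CC50 is the concentration that reduces viability by 50%.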
Data set [3] relates to Human immunodeficiency virus 1. In words: Antiviral activity against HIV-1 harboring L100I mutant infected in human MT4 cells assessed as inhibition of virus induced cytotoxicity incubated for 5 days by spectrophometry based MTT assay. The conditions noted are these: Human immunodeficiency virus 1, MT4, 120 h. It counts as functional, organism-based. The method in brief: as §1

For data set [4], the system named is Human immunodeficiency virus 1. Briefly: Antiviral activity against HIV-1 harboring Y181C mutant infected in human MT4 cells assessed as inhibition of virus induced cytotoxicity incubated for 5 days by spectrophometry based MTT assay. It counts as functional, organism-based. The following applies: Human immunodeficiency virus 1, MT4, 120 h. Put shortly:
as §1

Data set [5] relates to Human immunodeficiency virus 1. In words: Antiviral activity against wild-type HIV-1 IIIB infected in human MT4 cells incubated for 5 days by spectrophometry based MTT assay. It counts as functional, organism-based. The conditions noted are these: Human immunodeficiency virus 1, IIIB, MT4, 120 h. Put shortly: (§2)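 MTT protection assay in MT-4 cells infected with HIV-1 IIIB or HIV-2 ROD. EC50 is the compound concentration giving 50% protection of the cultures against virus-induced cytotoxicity.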

In data set [6] the test system is Human immunodeficiency virus 1. In words: Antiviral activity against HIV-1 harboring E138K mutant infected in human MT4 cells assessed as inhibition of virus induced cytotoxicity incubated for 5 days by spectrophometry based MTT assay. The conditions noted are these: Human immunodeficiency virus 1, MT4, 120 h. It is filed as functional, organism-based. Put shortly:
as §1

Data set [7] relates to Human immunodeficiency virus 2. Briefly: Antiviral activity against HIV-2 ROD infected in human MT4 cells incubated for 5 days by spectrophotometry based MTT assay. It counts as functional, organism-based. The following applies: Human immunodeficiency virus 2, ROD, MT4, 120 h. Put shortly: as §2
Data set [8] addresses Human immunodeficiency virus type 1 reverse transcriptase (Human immunodeficiency virus 1) (UniProt Q72547). Briefly: Inhibition of recombinant HIV-1 reverse transcriptase at 0.66 mM incubated for 1 hr by ELISA relative to control. The method in brief: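 Each library compound was tested directly as the crude click mixture (diluted in DMSO to 2 mM per well) against HIV-1 RT at 0.66 mM, using an ELISA-based RT kit following the kit protocol. Blank controls held DMSO, TBTA, CuSO4·5H2O and sodium ascorbate. Inhibition is expressed as a percentage.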
(In general: In an ELISA, binding on a coated surface is turned into a signal by an enzyme label.)

Data set [9] is described as follows: Selectivity index, ratio of CC50 for cytotoxicity against human MT4 cells to EC50 for antiviral activity against wild-type HIV-1 IIIB infected in human MT4 cells. It counts as toxicity, cell-based. The following applies: read-out: Ratio CC50/EC50. The method in brief:
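Selectivity index is calculated as CC50 (mock-infected MT-4, MTT) divided by EC50 (HIV-1 IIIB protection of MT-4, MTT).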

In data set [10] the test system is Human immunodeficiency virus 1. In words: Antiviral activity against HIV-1 harboring F227L/V106A double mutant infected in human MT4 cells assessed as inhibition of virus induced cytotoxicity incubated for 5 days by spectrophometry based MTT assay. It counts as functional, organism-based. The following applies: Human immunodeficiency virus 1, MT4, 120 h. Put shortly: as §1

For data set [11], the system named is Human immunodeficiency virus 1. Briefly: Antiviral activity against HIV-1 harboring Y188L mutant infected in human MT4 cells assessed as inhibition of virus induced cytotoxicity incubated for 5 days by spectrophometry based MTT assay. It counts as functional, organism-based. The conditions noted are these: Human immunodeficiency virus 1, MT4, 120 h. The method in brief:
as §1

Data set [12] has as its system Human immunodeficiency virus 1. Briefly: Antiviral activity against HIV-1 harboring K103N mutant infected in human MT4 cells assessed as inhibition of virus induced cytotoxicity incubated for 5 days by spectrophometry based MTT assay. It counts as functional, organism-based. The conditions noted are these: Human immunodeficiency virus 1, MT4, 120 h. The method in brief: as §1

Where only a bound is given, the exact number is not on record here.

For orientation: EC50 means the concentration at which the effect is half-maximal. As usually defined, the CC50 is the concentration at which the toxic effect on the cells reaches its halfway point. In general, inhibition refers to the percentage by which the read-out fell short of the control. As for `Cc1cc(C)cc(S(=O)(=O)c2c(C(=O)NCc3cn(CCc4ccccc4)nn3)[nH]c3ccc(Cl)cc23)c1`, the EC50 in [1] is above 4690 nM; in data set [3], 1000 nM; in [4], 2510 nM; in data set [5], 150 nM; in data set [6] it was 870 nM; in data set [7] it was above 4690 nM. The EC50 is 4330 nM in [10], above 162000 nM in data set [11] and 540 nM in data set [12]. In addition, the CC50 at 120 h in data set [2] came to 162000 nM. Besides, the inhibition in data set [8] is above 85%. In addition, in data set [9], the selectivity ratio came out at 1080.

Regarding `COC(=O)CCCn1cc(CNC(=O)c2[nH]c3ccc(Cl)cc3c2S(=O)(=O)c2cc(C)cc(C)c2)nn1`, the EC50 in [1] was above 206000 nM; in [3], 270 nM; in [4] it was 580 nM; in data set [5], 35 nM; in [6] it was 50 nM; in data set [7], above 206000 nM. Moreover, the EC50 came to 1660 nM in [10], 9040 nM in data set [11] and 510 nM in data set [12]. Moreover, the half-maximal cytotoxic concentration (CC50) at 120 h in [2] was 206000 nM. Besides, the inhibition in [8] was above 85%. For the same compound, the selectivity ratio in data set [9] was found to be 5810.
